Converted amounts (≈) assume the structure as drawn. The source made the active and inactive calls. The calls are words filed in the database; no cut-off is given here.
Tests used:
Candida albicans [1] = assay: Antifungal activity against Candida albicans ATCC MYA-573 after 24 hrs by microdilution method; format: functional; conditions: ATCC MYA-573, 24 h
Outline: (§1)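 CLSI broth microdilution run at 30°C instead of standard temperature; starting inoculum 1 × 10^3 to 3 × 10^3 cells/ml; DMSO under 1% final. Endpoints: MIC-0 = lowest concentration giving an optically clear well; MIC-2 = 50% drop versus drug-free control in absorbance at 570 nm with alamar blue redox indicator, used because treated cells clump.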

Saccharomyces cerevisiae [2] = assay: […] activity against Saccharomyces cerevisiae AY-10 transformed with pRS416-13 carrying ADP1 gene after 24 hrs by microdilution method; format: functional; conditions: AY-10, 24 h
Candida albicans [3] = assay: Inhibition of hyphal elongation of Candida albicans ATCC 24433 at 4 ug/ml after 6 hrs by microscopy; format: functional, organism-based
Outline: (§2)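 Hyphae induced in HFM-7 medium (Lee's medium also used) on type I collagen-coated wells, drug 0, 1, 4 or 16 μg/ml; static culture at 37°C, viewed by light microscopy after 6 h or 24 h.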

Nakaseomyces glabratus [4] = assay: Fungicidal activity against Candida glabrata IFO0622 after 24 hrs by microdilution method; format: functional; conditions: IFO0622, 24 h
Outline: (§3)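 Fungicidal concentration: after the MIC plate read, 4 μl from each well transferred into 200 μl MOPS-buffered RPMI, incubated 24 h at 30°C; MFC = lowest drug concentration with no visible growth.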

Staphylococcus aureus = assay: Antibacterial activity against Staphylococcus aureus 209P; format: functional
Candida parapsilosis = assay: Antifungal activity against Candida parapsilosis IFO1396 after 24 hrs by microdilution method; format: functional; conditions: Lodderomyces parapsilosis, IFO1396, 24 h; outline: as §1
Saccharomyces cerevisiae [5] = assay: Inhibition of chitin synthesis in Saccharomyces cerevisiae AY-10 assessed as reduction in [14C]glucose incorporation at 0.078 to 1.25 ug/ml after 1 hr; format: functional, organism-based
Outline: (§4)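 Exponential cells in RPMI 1640 at A595 about 0.6, pulse-labelled with [14C]glucose 2 μCi/ml plus drug at 30°C, sampled at 1 and 3 h. Cell wall fractionated: mannan from 3% NaOH extracts at 80°C by Fehling's reaction; residue digested with Zymolyase 100T (1 mg/ml), insoluble part = chitin; β-1,3-glucan = total glucan minus dialysed β-1,6-glucan. Scintillation counting; % change versus untreated.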

Saccharomyces cerevisiae [6] = assay: Inhibition of chitin synthesis in Saccharomyces cerevisiae AY-10 assessed as reduction in [14C]glucose incorporation at 0.078 to 1.25 ug/ml after 3 hrs; format: functional, organism-based; outline: as §4
Saccharomyces cerevisiae [7] = assay: […] activity against Saccharomyces cerevisiae AY-10 after 24 hrs by microdilution method; format: functional; conditions: AY-10, 24 h
Saccharomyces cerevisiae [8] = assay: Inhibition of mannan synthesis in Saccharomyces cerevisiae AY-10 assessed as reduction in [14C]glucose incorporation at 0.078 to 1.25 ug/ml after 1 hr; format: functional, organism-based; outline: as §4
Pichia kudriavzevii = assay: Antifungal activity against Candida krusei TIMM0269 after 24 hrs by microdilution method; format: functional; conditions: TIMM0269, 24 h; outline: as §1
Saccharomyces cerevisiae [9] = assay: […] activity against Saccharomyces cerevisiae AY-10 transformed with empty vector pRS416 after 24 hrs by microdilution method; format: functional; conditions: AY-10, 24 h
Trichosporon asahii = assay: Antifungal activity against Trichosporon asahii ATCC 90039 at 32 ug/ml after 24 hrs by microdilution method; format: functional, organism-based; outline: as §1
Saccharomyces cerevisiae [10] = assay: Fungicidal activity against Saccharomyces cerevisiae AY-10-R11 mutant after 24 hrs by microdilution method; format: functional; conditions: AY-10-R11, 24 h
Saccharomyces cerevisiae [11] = assay: Antifungal activity against Saccharomyces cerevisiae YPH500 after 24 hrs by microdilution method; format: functional; conditions: YPH500, 24 h
Outline: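 CLSI broth microdilution, incubated at 30°C, starting inoculum 1 × 10^3 to 3 × 10^3 cells/ml; drugs from DMSO, final DMSO below 1%. MIC-0 is the lowest concentration giving an optically clear well. MIC-2 is read with alamar blue as a 50% drop in A570 versus the drug-free control; both endpoints were recorded.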

Saccharomyces cerevisiae [12] = assay: Fungicidal activity against Saccharomyces cerevisiae AY-10-R15 mutant after 24 hrs by microdilution method; format: functional; conditions: AY-10-R15, 24 h
Candida albicans [13] = assay: Antifungal activity against Candida albicans ATCC 24433 after 24 hrs by microdilution method; format: functional; conditions: ATCC 24433, 24 h; outline: as §1
Saccharomyces cerevisiae [14] = assay: Fungicidal activity against Saccharomyces cerevisiae YPH500 after 24 hrs by microdilution method; format: functional; conditions: YPH500, 24 h; outline: as §3
Nakaseomyces glabratus [15] = assay: Antifungal activity against Candida glabrata ATCC 200918 after 24 hrs by microdilution method; format: functional; conditions: ATCC 200918, 24 h; outline: as §1
Nakaseomyces glabratus [16] = assay: Antifungal activity against Candida glabrata IFO0622 after 24 hrs by microdilution method; format: functional; conditions: IFO0622, 24 h; outline: as §1
Nakaseomyces glabratus [17] = assay: Fungistatic activity aganist Candida glabrata IFO0622assessed as growth inhibition at 1 to 16 ug/ml by time-kill study; format: functional, organism-based; conditions: IFO0622
Outline: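 Exponentially growing cells suspended at 1 × 10^4 cells/ml in RPMI 1640 with or without drug, shaken gently at 30°C; samples taken at 2, 4, 8, 24 and 48 h, diluted and spread on SDA, colonies counted after overnight incubation at 30°C to give viable cell numbers.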

Escherichia coli = assay: Antibacterial activity against Escherichia coli NIHJ; format: functional
Clavispora lusitaniae = assay: Antifungal activity against Candida lusitaniae ATCC 200951 after 24 hrs by microdilution method; format: functional; conditions: ATCC 200951, 24 h; outline: as §1
Aspergillus terreus = assay: Antifungal activity against Aspergillus terreus ATCC 28301 after 24 hrs by microdilution method; format: functional; conditions: ATCC 28301, 24 h; outline: as §1
Saccharomyces cerevisiae [18] = assay: Inhibition of mannan synthesis in Saccharomyces cerevisiae AY-10 assessed as reduction in [14C]glucose incorporation at 0.078 to 1.25 ug/ml after 3 hrs; format: functional, organism-based; outline: as §4
Saccharomyces cerevisiae [19] = assay: Fungicidal activity against Saccharomyces cerevisiae AY-10-R4 mutant after 24 hrs by microdilution method; format: functional; conditions: AY-10-R4, 24 h
Saccharomyces cerevisiae [20] = assay: Fungicidal activity against Saccharomyces cerevisiae AY-10-R16 mutant after 24 hrs by microdilution method; format: functional; conditions: AY-10-R16, 24 h
Candida albicans [21] = assay: Inhibition of hyphal elongation of Candida albicans ATCC 24433 at 16 ug/ml after 24 hrs by microscopy; format: functional, organism-based; outline: as §2
Saccharomyces cerevisiae [22] = assay: Fungicidal activity against Saccharomyces cerevisiae CT-1a mutant after 24 hrs by microdilution method; format: functional
Candida albicans [23] = assay: Inhibition of hyphal elongation of Candida albicans ATCC 24433 at 1 ug/ml after 24 hrs by microscopy; format: functional, organism-based; outline: as §2
Saccharomyces cerevisiae [24] = assay: […] activity against Saccharomyces cerevisiae AY-10 transformed with pRS416-31 carrying KRE6 gene after 24 hrs by microdilution method; format: functional; conditions: AY-10, 24 h
Candida albicans [25] = assay: Inhibition of hyphal elongation of Candida albicans ATCC 24433 at 4 ug/ml after 24 hrs by microscopy; format: functional, organism-based; outline: as §2
Candida albicans [26] = assay: Inhibition of hyphal elongation of Candida albicans ATCC 24433 at 16 ug/ml after 6 hrs by microscopy; format: functional, organism-based; outline: as §2

SMILES: CCc1c(C)c(C#N)c2nc3ccccc3n2c1NCCN(CC)CC
- MIC (Candida albicans [1]): 32 µg/mL (≈ 91.6 µM)
- MIC50 (Candida albicans [1]): 16 µg/mL (≈ 45.8 µM)
- MIC (Saccharomyces cerevisiae [2]): 4 µg/mL (≈ 11.4 µM)
- inhibition (Candida albicans [3]): Active
- MFC (Nakaseomyces glabratus [4]): 32 µg/mL (≈ 91.6 µM)
- MIC (Staphylococcus aureus): > 32 µg/mL
- MIC (Candida parapsilosis): > 32 µg/mL
- MIC50 (Candida parapsilosis): 4 µg/mL (≈ 11.4 µM)
- inhibition (Saccharomyces cerevisiae [5]): inactive
- inhibition (Saccharomyces cerevisiae [6]): inactive
- MIC (Saccharomyces cerevisiae [7]): 2 µg/mL (≈ 5.72 µM)
- inhibition (Saccharomyces cerevisiae [8]): inactive
- MIC (Pichia kudriavzevii): 16 µg/mL (≈ 45.8 µM)
- MIC50 (Pichia kudriavzevii): 8 µg/mL (≈ 22.9 µM)
- MIC (Saccharomyces cerevisiae [9]): 2 µg/mL (≈ 5.72 µM)
- Activity (Trichosporon asahii): inactive
- MIC (Saccharomyces cerevisiae [10]): 8 µg/mL (≈ 22.9 µM)
- MIC (Saccharomyces cerevisiae [11]): 2 µg/mL (≈ 5.72 µM)
- MIC50 (Saccharomyces cerevisiae [11]): 1 µg/mL (≈ 2.86 µM)
- MIC (Saccharomyces cerevisiae [12]): > 64 µg/mL
- MIC (Candida albicans [13]): 32 µg/mL (≈ 91.6 µM)
- MIC50 (Candida albicans [13]): 8 µg/mL (≈ 22.9 µM)
- MFC (Saccharomyces cerevisiae [14]): > 32 µg/mL
- MIC (Nakaseomyces glabratus [15]): 4 µg/mL (≈ 11.4 µM)
- MIC50 (Nakaseomyces glabratus [15]): 4 µg/mL (≈ 11.4 µM)
- MIC (Nakaseomyces glabratus [16]): 2 µg/mL (≈ 5.72 µM)
- MIC50 (Nakaseomyces glabratus [16]): 1 µg/mL (≈ 2.86 µM)
- Activity (Nakaseomyces glabratus [17]): Dose-dependent effect
- MIC (Escherichia coli): > 32 µg/mL
- MIC (Clavispora lusitaniae): 16 µg/mL (≈ 45.8 µM)
- MIC50 (Clavispora lusitaniae): 8 µg/mL (≈ 22.9 µM)
- MIC (Aspergillus terreus): > 32 µg/mL
- MIC50 (Aspergillus terreus): > 32 µg/mL
- inhibition (Saccharomyces cerevisiae [18]): inactive
- MIC (Saccharomyces cerevisiae [19]): 8 µg/mL (≈ 22.9 µM)
- MIC (Saccharomyces cerevisiae [20]): 4 µg/mL (≈ 11.4 µM)
- inhibition (Candida albicans [21]): Active
- MIC (Saccharomyces cerevisiae [22]): 8 µg/mL (≈ 22.9 µM)
- inhibition (Candida albicans [23]): Active
- MIC (Saccharomyces cerevisiae [24]): 32 µg/mL (≈ 91.6 µM)
- inhibition (Candida albicans [25]): Active
- inhibition (Candida albicans [26]): Active

— ChEMBL document CHEMBL1629587, “Discovery of a small-molecule inhibitor of {beta}-1,6-glucan synthesis” (2009)
